Data: ChEMBL document CHEMBL1177716, “Kinesin spindle protein (KSP) inhibitors with 2,3-fused indole scaffolds” (J Med Chem, 2010)
Calls of active or inactive are those of the source. The rule behind the calls is not given here.

Legend:
[1] = biological target: T1, Kinesin-like protein KIF11 (Homo sapiens, UniProt P52732); assay: Inhibition of human C-terminally His6-tagged microtubule-activated KSP motor domain ATPase activity after 30 mins by luciferase-derived luminescence assay
T1 sequence (P52732 whole entry): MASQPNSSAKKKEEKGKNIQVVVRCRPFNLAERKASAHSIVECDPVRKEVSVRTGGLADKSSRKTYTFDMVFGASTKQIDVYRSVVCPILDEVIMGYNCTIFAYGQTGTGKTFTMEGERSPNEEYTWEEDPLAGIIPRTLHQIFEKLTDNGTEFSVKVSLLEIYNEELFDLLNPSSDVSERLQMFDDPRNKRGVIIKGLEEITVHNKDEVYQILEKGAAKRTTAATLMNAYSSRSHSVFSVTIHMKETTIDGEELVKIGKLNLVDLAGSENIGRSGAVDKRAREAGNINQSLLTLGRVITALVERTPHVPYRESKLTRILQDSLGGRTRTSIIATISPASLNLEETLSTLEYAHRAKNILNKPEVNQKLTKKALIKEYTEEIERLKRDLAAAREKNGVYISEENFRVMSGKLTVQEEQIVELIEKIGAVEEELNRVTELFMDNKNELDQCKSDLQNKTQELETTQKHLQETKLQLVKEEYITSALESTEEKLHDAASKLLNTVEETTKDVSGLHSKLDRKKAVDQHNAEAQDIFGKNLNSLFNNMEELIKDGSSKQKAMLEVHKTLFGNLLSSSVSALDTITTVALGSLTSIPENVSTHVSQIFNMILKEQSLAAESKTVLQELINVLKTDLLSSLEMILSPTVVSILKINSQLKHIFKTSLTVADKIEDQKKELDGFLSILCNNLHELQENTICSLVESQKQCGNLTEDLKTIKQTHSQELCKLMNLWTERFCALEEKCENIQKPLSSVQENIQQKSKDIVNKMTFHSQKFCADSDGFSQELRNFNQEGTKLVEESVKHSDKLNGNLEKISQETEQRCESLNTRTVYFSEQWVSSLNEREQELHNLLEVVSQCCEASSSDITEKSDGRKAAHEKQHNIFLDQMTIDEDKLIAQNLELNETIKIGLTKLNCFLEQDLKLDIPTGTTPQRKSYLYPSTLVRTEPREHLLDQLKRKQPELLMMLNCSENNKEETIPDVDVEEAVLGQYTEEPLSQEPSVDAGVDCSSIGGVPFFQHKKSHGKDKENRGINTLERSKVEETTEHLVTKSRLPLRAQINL

[2] = biological target: Centromere-associated protein E (Homo sapiens) (UniProt Q02224); assay: Inhibition of CENP-E ATPase activity at 20 uM
[3] = biological target: T2, Kinesin-like protein KIF22 (Homo sapiens) (UniProt Q14807); assay: Inhibition of Kid ATPase activity at 20 uM
T2 sequence (whole entry): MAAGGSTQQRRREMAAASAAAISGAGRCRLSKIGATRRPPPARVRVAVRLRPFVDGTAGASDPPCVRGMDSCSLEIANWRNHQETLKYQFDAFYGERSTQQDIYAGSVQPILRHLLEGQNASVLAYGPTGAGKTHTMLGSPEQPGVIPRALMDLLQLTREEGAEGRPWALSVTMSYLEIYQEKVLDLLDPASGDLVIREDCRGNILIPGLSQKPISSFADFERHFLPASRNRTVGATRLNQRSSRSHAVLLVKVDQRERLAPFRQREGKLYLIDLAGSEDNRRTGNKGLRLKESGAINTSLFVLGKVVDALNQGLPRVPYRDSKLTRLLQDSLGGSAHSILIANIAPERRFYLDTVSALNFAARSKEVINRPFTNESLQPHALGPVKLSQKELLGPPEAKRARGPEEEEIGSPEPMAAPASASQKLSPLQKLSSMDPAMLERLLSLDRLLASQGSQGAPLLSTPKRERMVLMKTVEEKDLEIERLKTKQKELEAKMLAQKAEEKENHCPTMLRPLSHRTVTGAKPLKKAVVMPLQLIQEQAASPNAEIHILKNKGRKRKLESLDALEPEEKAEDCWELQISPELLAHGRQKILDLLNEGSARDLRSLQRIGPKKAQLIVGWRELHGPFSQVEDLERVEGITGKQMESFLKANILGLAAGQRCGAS

[4] = biological target: T3, Kinesin-like protein KIF23 (Homo sapiens) (UniProt Q02241); assay: Inhibition of MKLP-1 ATPase activity at 20 uM
T3 sequence (whole entry): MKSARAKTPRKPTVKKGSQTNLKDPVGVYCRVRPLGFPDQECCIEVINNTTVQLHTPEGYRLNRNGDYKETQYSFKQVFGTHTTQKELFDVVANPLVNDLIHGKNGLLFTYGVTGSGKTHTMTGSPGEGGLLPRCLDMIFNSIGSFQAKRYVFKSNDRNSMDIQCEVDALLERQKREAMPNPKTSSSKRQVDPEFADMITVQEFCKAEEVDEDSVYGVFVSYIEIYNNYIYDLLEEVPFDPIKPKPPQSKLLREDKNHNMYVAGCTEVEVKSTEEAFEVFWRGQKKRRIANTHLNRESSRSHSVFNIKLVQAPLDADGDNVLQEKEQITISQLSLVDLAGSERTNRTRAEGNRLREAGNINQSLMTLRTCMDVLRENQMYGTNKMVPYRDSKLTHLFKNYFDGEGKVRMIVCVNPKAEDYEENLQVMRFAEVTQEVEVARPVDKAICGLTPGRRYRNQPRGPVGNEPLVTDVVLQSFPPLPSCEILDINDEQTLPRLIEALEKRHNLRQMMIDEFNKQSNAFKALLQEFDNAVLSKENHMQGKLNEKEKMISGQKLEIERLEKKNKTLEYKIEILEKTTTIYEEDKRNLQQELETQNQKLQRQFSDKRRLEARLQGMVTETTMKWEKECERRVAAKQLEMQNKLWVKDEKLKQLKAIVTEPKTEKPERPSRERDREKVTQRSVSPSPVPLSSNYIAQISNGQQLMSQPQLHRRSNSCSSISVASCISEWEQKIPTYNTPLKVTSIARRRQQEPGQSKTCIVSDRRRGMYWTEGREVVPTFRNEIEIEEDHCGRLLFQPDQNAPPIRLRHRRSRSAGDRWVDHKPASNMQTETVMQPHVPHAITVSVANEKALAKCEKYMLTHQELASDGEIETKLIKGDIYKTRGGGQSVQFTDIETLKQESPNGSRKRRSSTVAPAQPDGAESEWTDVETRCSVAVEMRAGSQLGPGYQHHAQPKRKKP

[5] = species: Sus scrofa; assay: Inhibition of pig brain topoisomerase 1-mediated supercoiled DNA relaxation after 20 mins by agarose gel electrophoresis analysis
In short: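 Supercoiled DNA was incubated with topo I, with or without test compound. Gel lanes included supercoiled DNA alone, DNA plus enzyme without compound, and DNA plus enzyme with camptothecin as the reference inhibitor.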

[6] = species: Sus scrofa; assay: Inhibition of pig brain topoisomerase 2-mediated supercoiled DNA relaxation after 20 mins by agarose gel electrophoresis analysis
In short: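 Supercoiled DNA was incubated with topo II, with or without test compound. Gel lanes included supercoiled DNA alone, DNA plus enzyme without compound, and DNA plus enzyme with AMSA as the reference inhibitor.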

[7] = test system: HeLa; assay: Cytotoxicity against human HeLa cells after 48 hrs […]; assay type: functional, cell-based; conditions: Homo sapiens, HeLa, 48 h

Centromere-associated protein E (Homo sapiens), sequence (Q02224 whole entry): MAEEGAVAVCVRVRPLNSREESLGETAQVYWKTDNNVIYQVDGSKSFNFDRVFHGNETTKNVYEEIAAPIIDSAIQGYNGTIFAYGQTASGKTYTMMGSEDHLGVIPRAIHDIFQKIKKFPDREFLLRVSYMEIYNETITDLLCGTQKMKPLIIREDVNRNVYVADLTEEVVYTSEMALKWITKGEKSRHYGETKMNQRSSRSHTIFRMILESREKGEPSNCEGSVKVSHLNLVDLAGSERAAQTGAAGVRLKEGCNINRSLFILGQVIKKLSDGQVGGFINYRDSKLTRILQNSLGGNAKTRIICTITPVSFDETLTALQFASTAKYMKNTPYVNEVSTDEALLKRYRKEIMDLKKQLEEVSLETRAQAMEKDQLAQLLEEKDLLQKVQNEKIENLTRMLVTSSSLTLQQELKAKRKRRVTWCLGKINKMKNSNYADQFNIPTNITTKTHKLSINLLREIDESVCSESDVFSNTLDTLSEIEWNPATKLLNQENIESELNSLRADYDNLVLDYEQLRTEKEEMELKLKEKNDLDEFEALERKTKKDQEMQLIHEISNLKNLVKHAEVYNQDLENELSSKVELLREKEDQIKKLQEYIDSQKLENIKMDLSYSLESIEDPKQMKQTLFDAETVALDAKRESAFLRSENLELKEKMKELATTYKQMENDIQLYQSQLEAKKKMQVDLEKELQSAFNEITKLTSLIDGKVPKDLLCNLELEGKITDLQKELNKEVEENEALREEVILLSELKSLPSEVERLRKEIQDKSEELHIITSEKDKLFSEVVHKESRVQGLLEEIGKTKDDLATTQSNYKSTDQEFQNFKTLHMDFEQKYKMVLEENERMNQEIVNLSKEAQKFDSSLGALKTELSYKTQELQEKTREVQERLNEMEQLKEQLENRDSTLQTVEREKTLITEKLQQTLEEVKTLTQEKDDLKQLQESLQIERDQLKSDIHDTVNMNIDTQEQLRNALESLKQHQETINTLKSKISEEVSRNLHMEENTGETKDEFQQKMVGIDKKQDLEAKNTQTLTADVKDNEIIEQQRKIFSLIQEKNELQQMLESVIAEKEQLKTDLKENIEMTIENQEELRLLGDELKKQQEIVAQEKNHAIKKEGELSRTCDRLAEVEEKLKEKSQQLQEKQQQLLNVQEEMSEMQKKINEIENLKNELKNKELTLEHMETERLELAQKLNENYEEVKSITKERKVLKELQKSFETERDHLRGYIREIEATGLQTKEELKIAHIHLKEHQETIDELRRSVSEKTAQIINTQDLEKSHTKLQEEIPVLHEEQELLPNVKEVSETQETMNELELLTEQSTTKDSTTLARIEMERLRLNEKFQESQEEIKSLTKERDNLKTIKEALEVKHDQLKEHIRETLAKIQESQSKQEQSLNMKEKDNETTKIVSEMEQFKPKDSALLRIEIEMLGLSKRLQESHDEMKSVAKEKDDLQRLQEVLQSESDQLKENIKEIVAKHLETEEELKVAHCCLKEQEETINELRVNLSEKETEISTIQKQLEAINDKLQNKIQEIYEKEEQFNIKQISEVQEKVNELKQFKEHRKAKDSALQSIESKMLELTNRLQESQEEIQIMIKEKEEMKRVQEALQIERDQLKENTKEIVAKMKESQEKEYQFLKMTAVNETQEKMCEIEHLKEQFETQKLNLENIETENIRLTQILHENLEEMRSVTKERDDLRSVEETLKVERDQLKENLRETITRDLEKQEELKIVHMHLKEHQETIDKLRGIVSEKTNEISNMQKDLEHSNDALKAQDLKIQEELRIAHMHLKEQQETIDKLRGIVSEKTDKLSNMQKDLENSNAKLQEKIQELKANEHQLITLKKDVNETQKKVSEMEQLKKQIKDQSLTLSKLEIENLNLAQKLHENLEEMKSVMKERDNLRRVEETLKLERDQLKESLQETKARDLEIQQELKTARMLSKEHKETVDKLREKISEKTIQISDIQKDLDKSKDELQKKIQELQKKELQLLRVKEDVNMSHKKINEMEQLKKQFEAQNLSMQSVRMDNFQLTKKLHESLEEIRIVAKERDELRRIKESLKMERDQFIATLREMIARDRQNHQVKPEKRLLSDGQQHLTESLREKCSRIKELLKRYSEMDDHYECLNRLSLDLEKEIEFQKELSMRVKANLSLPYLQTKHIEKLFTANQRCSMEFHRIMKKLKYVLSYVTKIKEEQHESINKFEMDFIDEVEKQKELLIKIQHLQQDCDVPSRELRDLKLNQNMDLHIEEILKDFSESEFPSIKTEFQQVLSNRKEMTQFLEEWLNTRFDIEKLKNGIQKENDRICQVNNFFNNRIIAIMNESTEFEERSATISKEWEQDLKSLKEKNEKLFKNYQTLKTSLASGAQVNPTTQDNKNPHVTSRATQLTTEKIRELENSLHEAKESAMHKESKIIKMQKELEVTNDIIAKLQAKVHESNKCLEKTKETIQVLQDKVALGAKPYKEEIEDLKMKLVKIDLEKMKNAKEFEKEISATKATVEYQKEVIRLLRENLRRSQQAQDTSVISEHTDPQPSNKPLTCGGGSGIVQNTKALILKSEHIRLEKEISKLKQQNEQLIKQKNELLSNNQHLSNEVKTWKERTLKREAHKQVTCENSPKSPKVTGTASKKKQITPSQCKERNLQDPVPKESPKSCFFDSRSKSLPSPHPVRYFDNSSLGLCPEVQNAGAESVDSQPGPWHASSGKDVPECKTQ

`FC(F)(F)c1ccc2c(c1)[nH]c1ccccc12` was tested, and the IC50 [1] was 0.26 µM, the inhibition [2] was “inactive” and the inhibition [3] was “inactive”. For the same molecule, the inhibition [4] was “inactive”, the inhibition [5] was “inactive” and the inhibition [6] was “inactive”. The IC50 [7] was 11 µM.

In the case of `FC(F)(F)c1ccc2[nH]c3ccccc3c2c1`, the IC50 [1] is reported as 0.95 µM, the inhibition [2] is reported as “inactive” and the inhibition [3] is reported as “inactive”. For the same molecule, the inhibition [4] was “inactive”, the inhibition [5] was “inactive” and the inhibition [6] was “inactive”. It also gave an IC50 [7] of 14 µM.

`CC(C)(C)c1ccc2c(c1)[nH]c1ccccc12` was tested, and the IC50 [1] was 0.3 µM, the inhibition [2] was “inactive” and the inhibition [3] was “inactive”. The inhibition [4] was “inactive”, the inhibition [5] was “inactive” and the inhibition [6] was “inactive”. The IC50 [7] was 40 µM.
